The record followed here is ChEMBL document CHEMBL4229488, “Secondary carbamate linker can facilitate the sustained release of dopamine from brain-targeted prodrug” (Bioorg Med Chem Lett, 2018).

Series [1] deals with T1, Large neutral amino acids transporter small subunit 1 (Homo sapiens, UniProt Q01650). Nature of the series: Inhibition of LAT1-mediated [14C]-L-leucine uptake in human MCF7 cells after 5 mins by liquid scintillation counting method. The class given is cell-based.
Series [2] is described as follows: Stability in pH 7.4 isotonic tris buffer assessed as parent compound remaining after 6 hrs by HPLC analysis. The class given is physicochemical. The note with it: read-out: Stability. The gist of the method: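 Chemical hydrolysis was run at 37 °C in isotonic Tris-HCl buffer at pH 7.4. The percentage of intact parent was measured after 6 h.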
Series [3] is described as follows: Stability in 75% rat plasma assessed as parent compound remaining after 6 hrs by HPLC analysis. The series is classed as ADME, cell-free. The following applies: read-out: Stability. The gist of the method:
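Incubated at 37 °C in 75% rat plasma, alongside isotonic Tris-HCl buffer (pH 7.4) and 10% rat liver homogenate. The read-out was the percentage of intact parent compound after 6 h, taken as conversion to dopamine.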

The target of series [4] is T1, Large neutral amino acids transporter small subunit 1. The experiment in a line: Drug uptake in human MCF7 cells assessed as LAT1-mediated drug transportation rate at 25 to 50 uM after 10 mins by LC-MS analysis. The class given is ADME, cell-based. The following applies: mcf7, 10 min.
The nature of series [5]: Stability in 10% rat liver homogenates assessed as parent compound remaining after 6 hrs by HPLC analysis. The class given is ADME, tissue-based. The following applies: for remaining at 6 h: 10% rat liver homogenate, read-out: Stability. The gist of the method:
(§1)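 Conversion of the compound was followed at 37 °C in 10% rat liver homogenate. The intact parent was tracked over time up to 6 h, and half-life or the percentage remaining at 6 h was taken from this.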

The target in series [6] is T1, Large neutral amino acids transporter small subunit 1. The experiment in a line: Drug uptake in human MCF7 cells assessed as LAT1-mediated drug transportation rate at 3.125 to 100 uM after 10 mins by LC-MS analysis. The class given is ADME, cell-based. The following applies: mcf7, 10 min.
Series [7] is described as follows: Half life in 10% rat liver homogenate by HPLC method. The class given is ADME, tissue-based. The method, boiled down:
as §1

Series [8] can be described thus: Half-life in human in presence of COMT inhibitor entacapone. The class given is ADME, organism-based. The following applies: in vivo.
Series [9] can be described thus: Half-life in human in presence of AADC inhibitor carbidopa. The class given is ADME, organism-based. The following applies: in vivo.

T1 sequence (Q01650 whole entry): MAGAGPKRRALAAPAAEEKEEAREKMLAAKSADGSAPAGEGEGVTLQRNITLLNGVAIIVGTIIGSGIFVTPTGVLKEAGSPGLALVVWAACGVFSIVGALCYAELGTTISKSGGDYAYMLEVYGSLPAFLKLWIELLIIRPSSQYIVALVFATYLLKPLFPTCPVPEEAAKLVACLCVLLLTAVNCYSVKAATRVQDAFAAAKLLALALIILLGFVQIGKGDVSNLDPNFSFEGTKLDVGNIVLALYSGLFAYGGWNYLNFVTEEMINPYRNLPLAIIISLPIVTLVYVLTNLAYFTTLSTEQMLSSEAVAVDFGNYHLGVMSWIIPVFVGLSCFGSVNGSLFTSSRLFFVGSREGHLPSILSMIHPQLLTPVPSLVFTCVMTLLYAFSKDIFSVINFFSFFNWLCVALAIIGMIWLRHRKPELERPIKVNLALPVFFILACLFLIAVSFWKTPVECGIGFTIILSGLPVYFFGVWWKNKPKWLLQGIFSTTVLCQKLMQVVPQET

`Cl.N[C@@H](Cc1ccc(OC(=O)NCCc2ccc(O)c(O)c2)cc1)C(=O)O` showed an IC50 in series [1] of 27.7 µM. For the same molecule, in series [1], the inhibition result is “Dose-dependent effect”. Moreover, the results for the remaining at 6 h in series [2], in series [3] and in series [5] were 78.1 to 93.1%, 40.5 to 60.5% and 63.2 to 66.5%, respectively. Further, the Vmax in series [4] is reported as < 3 pmol/mg/min.

Take `Cl.NC(Cc1cccc(C(=O)NCCc2ccc(O)c(O)c2)c1)C(=O)O` (stereo not given): the half-inhibitory concentration (IC50) in series [1] is 32.4 µM. Further, in series [1], the inhibition entry is “Dose-dependent effect”. Moreover, the remaining at 6 h lay within 83.2 to 83.7% in [2], 57.4 to 62.7% in series [3] and 47.7 to 51.9% in series [5]. Also, the maximal velocity (Vmax) in series [4] was < 3 pmol/mg/min.

In series [1], `N[C@@H](Cc1ccc(O)c(O)c1)C(=O)O` [LEVODOPA] showed an IC50 of 100 µM. The inhibition entry in [1] is “Dose-dependent effect”. Besides, in series [6], the maximal velocity (Vmax) was determined as 2.6 nmol/mg/min. The half-life is 15.5 min in [7], 30 to 90 min in [8] and 60 min in series [9]. Moreover, the remaining at 6 h in series [2] lay within 99.8 to 103%. In addition, the Stability entry in [5] (tissue homogenate, 6 h) is recorded as “Unstable”.

Usually IC50 stands for the point on the concentration scale where inhibition reaches its midpoint. In general, Vmax refers to the top rate of the reaction or transport when substrate is in excess. Broadly, the half-life is how long it takes for the measured level to halve.
